Assay outcomes: PubChem, several laboratories
Most compounds without a hit are left out; they make up all but 4.5% or so of the library.
PfM18AAP inh-1: PfM18AAP inhibitors, malaria aminopeptidase, primary screen, biochemical, QFRET, recombinant enzyme | AID 1822, 2009 | M18 aspartyl aminopeptidase (Plasmodium falciparum 3D7) | hit rate 1.2% among 290,000 | inhibition, % at 7.35 µM | H-Glu-NHMec fluorogenic cleavage;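 active = inhibition above the campaign mean inhibition over all tested compounds plus 3 SD, cut at about 28% in these data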;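 also: 0% = plate median of test compound wells and 100% = 2 mM ZnCl2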
CHOP inhibitor: inhibitors of CHOP promoter induction, primary screen, cell-based, unfolded protein response, luciferase reporter; CHO-K1 CHOP-promoter luciferase, tunicamycin-induced, 15-18 h; hit rate 3.8% among 220,000; inhibition, % at 10 µM; AID 2732, 2010;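 active = compounds that reduced the stress-induced luciferase reporter signal by more than about 70% of percent inhibition, limit read from the data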;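 also: 0% = tunicamycin plus vehicle and 100% = wells without tunicamycin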
HCV NS3 hel inh: inhibitors of HCV NS3 helicase, primary screen, biochemical, Cy5 molecular beacon fluorescence; Hepatitis C virus NS3 helicase; NS3 helicase DNA unwinding; inhibition, % at 10.9 µM; hit rate 0.56% among 290,000; AID 1800, 2009;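 active = inhibition above the mean of all tested compounds plus 3 SD, set per campaign, cut at about 35% in these data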;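 also: 0% = DMSO wells and 100% = thioflavine S control wells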
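System: NS3 helicase fragment of HCV / Schedule: 1 h at 25 °C / Control set: DMSO alone as 0% and 110 µM thioflavine S as 100% / Reagent: Cy5/quencher beacon DNA duplex and ATP to start / Technique: Cy5 fluorescence / Replication: singlicate / Evaluation: % inhibition of end-to-start signal ratio versus controls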
XBP1 UPR activ: activators of adaptive XBP1 UPR arm, primary screen, cell-based, CHO-XBP1 luciferase reporter, luminescence, uHTS; IRE1-XBP1 UPR activation; percent of tunicamycin response, DMSO as zero; activation, % at 20 µM; hit rate 0.33% among 330,000; AID 463104, 2010;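 active = versus positive control, 20 µM dose yields 30% or more activation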;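 also: 100% = tunicamycin at 10 µg/mL and 0% = DMSO only wells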
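Material: CHO-XBP1 cells stably carrying IRE1-XBP1-driven luciferase reporter | Medium: F12 with 10% serum | Compound dosing: 20 µM single concentration, DMSO 1% | Incubation: Overnight seeding at 37 °C, 6 h compound treatment at 37 °C | Detection: Steady-Glo luminescence read | Read-out basis: % activation of reporter signal versus tunicamycin and DMSO controls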
CHOP UPR activ: activators of apoptotic CHOP UPR arm, primary screen, cell-based, CHO-CHOP luciferase reporter, luminescence, uHTS | UPR activation; percent of tunicamycin response over DMSO baseline | activation, % at 10 µM | hit rate 0.34% among 330,000 | AID 449763, 2010;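 active = at 10 µM dose, activation of 40% or more, normalized to positive control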;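 also: 100% = tunicamycin at 10 µg/mL and 0% = DMSO alone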
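Dosing – one dose, 10 µM in 0.5% DMSO · System – CHO-CHOP cells, stable luciferase reporter of PERK-eIF2a-CHOP signalling · Input – 500 cells/well · Control set – tunicamycin 10 µg/mL final as positive, DMSO-only wells as negative · Timing – 6 h compound treatment, 37 °C · Measure – % activation vs tunicamycin · Technique – luminescence read with Steady-Glo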
p97 inhibitor: inhibitors of human p97 ATPase, primary screen, biochemical | inhibition, % at 8 µM | hit rate 0.42% among 220,000 | recombinant p97 ATPase, Kinase-Glo ATP luminescence, 3 h | Transitional endoplasmic reticulum ATPase (Homo sapiens), P55072 | AID 1481, 2009; in the data active = inhibition above about 15%;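 also: 0% = DMSO vehicle and 100% = wells lacking enzyme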
Target sequence (P55072 whole entry, looked up): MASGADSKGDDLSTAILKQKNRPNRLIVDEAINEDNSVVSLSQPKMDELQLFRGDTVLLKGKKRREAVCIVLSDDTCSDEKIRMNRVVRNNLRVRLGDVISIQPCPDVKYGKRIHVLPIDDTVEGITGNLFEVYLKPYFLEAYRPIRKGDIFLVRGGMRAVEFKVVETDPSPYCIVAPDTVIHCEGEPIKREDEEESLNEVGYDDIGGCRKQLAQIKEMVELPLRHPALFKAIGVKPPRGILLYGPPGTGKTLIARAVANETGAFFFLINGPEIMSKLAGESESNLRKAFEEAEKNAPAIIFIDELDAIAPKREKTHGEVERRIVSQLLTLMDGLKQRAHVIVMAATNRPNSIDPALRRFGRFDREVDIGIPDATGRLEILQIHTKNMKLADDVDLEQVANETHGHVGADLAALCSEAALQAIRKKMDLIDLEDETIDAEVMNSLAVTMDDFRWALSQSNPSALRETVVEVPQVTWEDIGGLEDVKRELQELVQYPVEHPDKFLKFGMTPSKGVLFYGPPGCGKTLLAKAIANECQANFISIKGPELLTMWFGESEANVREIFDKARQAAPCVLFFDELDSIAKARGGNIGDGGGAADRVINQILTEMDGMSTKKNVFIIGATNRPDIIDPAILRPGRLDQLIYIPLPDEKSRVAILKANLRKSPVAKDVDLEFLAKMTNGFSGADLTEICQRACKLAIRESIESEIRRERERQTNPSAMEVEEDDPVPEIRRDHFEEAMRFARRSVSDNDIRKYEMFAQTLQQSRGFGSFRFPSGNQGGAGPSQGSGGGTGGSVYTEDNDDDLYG
PfM18AAP inh-2: PfM18AAP inhibitors, malaria aminopeptidase, confirmation, biochemical, QFRET, recombinant enzyme, triplicate. shares compounds with PfM18AAP inh-1. hit rate 28% among 2,400. inhibition, % at 7.35 µM. H-Glu-NHMec fluorogenic cleavage;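 active = mean inhibition over replicate wells above the hit cutoff set for the earlier primary screen, cut at about 29% in these data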;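 also: 0% = median of test compound wells and 100% = 2 mM ZnCl2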
CTSL1 counter: cathepsin L1 inhibitors, retest, confirmation, counter-screen for PFM18AAP inhibitor project, biochemical, QFRET, triplicate | shares compounds with PfM18AAP inh-1 | purified cathepsin L1, Z-Leu-Arg-MCA fluorescence | inhibition, % at 5.96 µM | 2,400 tested, under 10 active | AID 2178, 2009;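 active = average inhibition across replicates above the hit cutoff set in the earlier primary screen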;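 also: 0% = median of test compound wells and 100% = Z-Phe-Ala-diazomethylketone 1 µM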
Active calls of the source: *.

How did COc1ccc(C(=O)N/C(=C\c2cn(C)c3ccccc23)C(=O)N2CCOCC2)cc1 do in these assays?
PfM18AAP inh-1: 7; HCV NS3 hel inh: -4; XBP1 UPR activ: -5; CHOP UPR activ: -1

What do the screens show for `CCn1cc(/C=C(\NC(=O)c2ccccc2Cl)C(=O)N2CCN(C)CC2)c2ccccc21`?
PfM18AAP inh-1: 4; HCV NS3 hel inh: -13; XBP1 UPR activ: -5; CHOP UPR activ: -1

How did CCc1ccc(-c2csc(NC(=O)C3=COCCO3)n2)cc1 do in these assays?
XBP1 UPR activ: 6; CHOP UPR activ: 5

How did CC1=CC(C)(C)N2C(=O)C3(NCCc4c3[nH]c3ccccc43)c3cc(C)cc1c32 (centres undefined) do in these assays?
PfM18AAP inh-1: 1; CHOP inhibitor: -16; HCV NS3 hel inh: -1; XBP1 UPR activ: -2; CHOP UPR activ: 2; p97 inhibitor: 1

Results for COC(=O)C1=C(C(C)=O)C(c2ccc(C(=O)OC)cc2)n2nnnc2N1 (centres undefined) ?
PfM18AAP inh-1: 52*; CHOP inhibitor: 13; HCV NS3 hel inh: -3; XBP1 UPR activ: 2; CHOP UPR activ: -2; p97 inhibitor: 0; PfM18AAP inh-2: -39; CTSL1 counter: -3

How did CCn1c(=O)c(C(=O)NNS(=O)(=O)c2ccc(C)cc2)c(O)c2ccccc21 do in these assays?
PfM18AAP inh-1: 3; CHOP inhibitor: 64; HCV NS3 hel inh: 2; XBP1 UPR activ: -1; CHOP UPR activ: -2; p97 inhibitor: 5

How did CC(=O)NS(=O)(=O)c1ccc2sc(C)nc2c1 do in these assays?
PfM18AAP inh-1: 22; CHOP inhibitor: -5; HCV NS3 hel inh: 4; XBP1 UPR activ: -4; CHOP UPR activ: -3; p97 inhibitor: 1; PfM18AAP inh-2: -32; CTSL1 counter: 0

Results for CCCn1c(C2CC(=O)N(c3ccc(C)cc3)C2)nc2ccccc21 (centres undefined) ?
PfM18AAP inh-1: -4; CHOP inhibitor: -12; HCV NS3 hel inh: 5; XBP1 UPR activ: 2; CHOP UPR activ: -1; p97 inhibitor: -4

How did C=C(C)C(O)Cc1c(OC)ccc(C(=O)/C=C/c2ccc(O)cc2)c1O (centres undefined) do in these assays?
XBP1 UPR activ: -2; CHOP UPR activ: 2

Results for CC(OC(=O)c1ccc2c(c1)NC(=O)CS2)C(=O)c1ccc(F)cc1 (centres undefined) ?
XBP1 UPR activ: -1; CHOP UPR activ: 1

What do the screens show for `Cn1c(SCC(=O)NCC2CCCO2)ncc(C(=O)Nc2ccccc2)c1=O` (centres undefined)?
XBP1 UPR activ: 0; CHOP UPR activ: 11

What do the screens show for `CCOC(=O)C1=C(O)/C(=C\c2ccc(O)c(OCC)c2)N=C1C`?
PfM18AAP inh-1: 40*; CHOP inhibitor: 0; HCV NS3 hel inh: 15; XBP1 UPR activ: -1; CHOP UPR activ: 1; p97 inhibitor: 2; PfM18AAP inh-2: -41; CTSL1 counter: 2

Results for Nc1ncnc2c1ncn2[C@@H]1O[C@H](CNS(=O)(=O)c2cc3ccccc3s2)[C@@H](O)[C@H]1O ?
XBP1 UPR activ: 2; CHOP UPR activ: 2

How did CCOC(=O)C1=C(CSc2nc(-c3ccncc3)ccc2C#N)OC(N)=C(C#N)C1c1ccc(OC)cc1 (centres undefined) do in these assays?
PfM18AAP inh-1: 34*; CHOP inhibitor: 14; HCV NS3 hel inh: 4; XBP1 UPR activ: -1; CHOP UPR activ: 5; p97 inhibitor: 6; PfM18AAP inh-2: -7; CTSL1 counter: 4

How did O=C(Nc1ccccc1)Nc1cccc(Cl)c1Cl do in these assays?
PfM18AAP inh-1: 0; CHOP inhibitor: 15; HCV NS3 hel inh: -1; XBP1 UPR activ: 1; CHOP UPR activ: 4; p97 inhibitor: 4

What do the screens show for `NNc1nc2cccnc2n(CCNc2ncc(C(F)(F)F)cc2Cl)c1=O`?
PfM18AAP inh-1: -2; CHOP inhibitor: 2; HCV NS3 hel inh: -1; XBP1 UPR activ: 0; CHOP UPR activ: 0; p97 inhibitor: 0

How did S=C(Nc1ccccc1)Nn1cnnc1 do in these assays?
PfM18AAP inh-1: 65*; CHOP inhibitor: 20; HCV NS3 hel inh: -7; XBP1 UPR activ: -2; CHOP UPR activ: -1; p97 inhibitor: 3; PfM18AAP inh-2: 61*; CTSL1 counter: 5

Results for Cc1cc(C)nc(NNC2=CC(=[N+]3CCCCC3)CC(C)(C)C2)n1 ?
PfM18AAP inh-1: 56*; CHOP inhibitor: 2; HCV NS3 hel inh: 1; XBP1 UPR activ: -1; CHOP UPR activ: 2; p97 inhibitor: -3; PfM18AAP inh-2: 40*; CTSL1 counter: 1

How did O=C(CNC(=O)c1cccs1)OCC(=O)c1ccc([N+](=O)[O-])cc1 do in these assays?
PfM18AAP inh-1: 45*; CHOP inhibitor: 19; HCV NS3 hel inh: -6; XBP1 UPR activ: -2; CHOP UPR activ: -1; p97 inhibitor: 5; PfM18AAP inh-2: 0; CTSL1 counter: 0

Results for O=C(Nc1nc2c(Cl)cccc2s1)C1CC1 ?
PfM18AAP inh-1: 1; HCV NS3 hel inh: 2; XBP1 UPR activ: 3; CHOP UPR activ: 2

What do the screens show for `COc1ccc2cc(CN(Cc3ccco3)Cc3nnnn3C3CCCCC3)c(=O)[nH]c2c1`?
PfM18AAP inh-1: 35*; CHOP inhibitor: 22; HCV NS3 hel inh: 5; XBP1 UPR activ: -3; CHOP UPR activ: 1; p97 inhibitor: -2; PfM18AAP inh-2: -37; CTSL1 counter: -4

How did O=C(Nc1ccccc1C(F)(F)F)c1ncn[nH]1 do in these assays?
PfM18AAP inh-1: 59*; CHOP inhibitor: 5; HCV NS3 hel inh: 11; XBP1 UPR activ: 1; CHOP UPR activ: 0; p97 inhibitor: 2; PfM18AAP inh-2: 57*; CTSL1 counter: 1

What do the screens show for `CCOc1ccc(S(=O)(=O)Nc2ccc(O)c(Sc3ncn[nH]3)c2)cc1`?
PfM18AAP inh-1: 54*; CHOP inhibitor: 17; HCV NS3 hel inh: 6; XBP1 UPR activ: -2; CHOP UPR activ: 0; p97 inhibitor: 6; PfM18AAP inh-2: 27; CTSL1 counter: -2

Results for COc1cc2[nH]c3c(=O)n(N)c(=O)[nH]c3c2cc1OC ?
PfM18AAP inh-1: 5; HCV NS3 hel inh: -16; XBP1 UPR activ: -1; CHOP UPR activ: 1
